Converted amounts (≈) assume the structure as drawn.
Key:
Format in all cases: functional, Salmonella enterica subsp. enterica serovar Typhimurium
Salmonella typhimurium [1] = test: Antimicrobial activity against Salmonella enterica serovar Typhimurium S21-2 with GyrA S83F, ParC S80I mutation
Outline: (§1)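 MICs measured by broth microdilution on the Sensititre automated system and interpreted by CLSI broth microdilution standards. Ciprofloxacin was also tested by agar dilution, widening the range to 0.0075–128 μg/ml. Quality control strains were E. coli ATCC 25922 and 35218, E. faecalis ATCC 29212, S. aureus ATCC 29213 and P. aeruginosa ATCC 27853.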

Salmonella typhimurium [2] = test: Antimicrobial activity against Salmonella enterica serovar Typhimurium S21-3 with GyrA S83F, ParC S80I mutation; outline: as §1
Salmonella typhimurium [3] = test: Antimicrobial activity against Salmonella enterica serovar Typhimurium S21 acrAB::Kan
Outline: (§2)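 MICs by automated broth microdilution panels, interpreted to CLSI broth microdilution standards. Ciprofloxacin additionally tested by agar dilution across 0.0075 to 128 μg/ml. Quality control strains: E. coli ATCC 25922 and 35218, Enterococcus faecalis ATCC 29212, S. aureus ATCC 29213, P. aeruginosa ATCC 27853. Test strains are kanamycin-marked deletion mutants of ground-beef isolate S21.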

Salmonella typhimurium [4] = test: Antimicrobial activity against Salmonella enterica serovar Typhimurium CHS14 with GyrA D87G mutation; outline: as §1
Salmonella typhimurium [5] = test: Antimicrobial activity against Salmonella enterica serovar Typhimurium CHS18 with GyrA S38F mutation; outline: as §1
Salmonella typhimurium [6] = test: Antimicrobial activity against Salmonella enterica serovar Typhimurium S21-4 gyrA+ with ParC S80I mutation; outline: as §1
Salmonella typhimurium [7] = test: Antimicrobial activity against Salmonella enterica serovar Typhimurium CHS14 gyrA+ with GyrA D87G mutation; outline: as §1
Salmonella typhimurium [8] = test: Antimicrobial activity against Salmonella enterica serovar Typhimurium CHS18 gyrA+ with GyrA S38F mutation; outline: as §1
Salmonella typhimurium [9] = test: Antimicrobial activity against Salmonella enterica serovar Typhimurium S21; outline: as §1
Salmonella typhimurium [10] = test: Antimicrobial activity against Salmonella enterica serovar Typhimurium CHS38 with GyrA D87G mutation; outline: as §1
Salmonella typhimurium [11] = test: Antimicrobial activity against Salmonella enterica serovar Typhimurium S21-1 GyrA S83F mutant; outline: as §1
Salmonella typhimurium [12] = test: Antimicrobial activity against Salmonella enterica serovar Typhimurium CHS18 acrAB::Kan with GyrA S38F mutation; outline: as §1
Salmonella typhimurium [13] = test: Antimicrobial activity against Salmonella enterica serovar Typhimurium CS1 gyrA+ with GyrA S83F, D87N, ParC S80I mutation; outline: as §1
Salmonella typhimurium [14] = test: Antimicrobial activity against Salmonella enterica serovar Typhimurium CS3 acrAB::Kan with GyrA S83F, D87N, ParC S80I mutation; outline: as §1
Salmonella typhimurium [15] = test: Antimicrobial activity against Salmonella enterica serovar Typhimurium CHS14 tolC::Kan with GyrA D87G mutant; outline: as §1
Salmonella typhimurium [16] = test: Antimicrobial activity against Salmonella enterica serovar Typhimurium CS3 with GyrA S83F, D87N, ParC S80I mutation; outline: as §1
Salmonella typhimurium [17] = test: Antimicrobial activity against Salmonella enterica serovar Typhimurium CHS38 gyrA+ with GyrA D87G mutation; outline: as §1
Salmonella typhimurium [18] = test: Antimicrobial activity against Salmonella enterica serovar Typhimurium CS9 gyrA+ with GyrA S83F, D87N, ParC S80I mutation; outline: as §1
Salmonella typhimurium [19] = test: Antimicrobial activity against Salmonella enterica serovar Typhimurium S21-2 gyrA+ with ParC S80I mutation; outline: as §1
Salmonella typhimurium [20] = test: Antimicrobial activity against Salmonella enterica serovar Typhimurium CS9 tolC::Kan with GyrA S83F, D87N, ParC S80I mutation; outline: as §1
Salmonella typhimurium [21] = test: Antimicrobial activity against Salmonella enterica serovar Typhimurium S21 gyrA+; outline: as §1
Salmonella typhimurium [22] = test: Antimicrobial activity against Salmonella enterica serovar Typhimurium CHS14 acrAB::Kan with GyrA D87G mutation; outline: as §1
Salmonella typhimurium [23] = test: Antimicrobial activity against Salmonella enterica serovar Typhimurium CS1 tolC::Kan with GyrA S83F, D87N, ParC S80I mutation; outline: as §1
Salmonella typhimurium [24] = test: Antimicrobial activity against Salmonella enterica serovar Typhimurium CHS38 tolC::Kan with GyrA D87G mutation; outline: as §1
Salmonella typhimurium [25] = test: Antimicrobial activity against Salmonella enterica serovar Typhimurium CS3 gyrA+ with GyrA S83F, D87N, ParC S80I mutation; outline: as §1
Salmonella typhimurium [26] = test: Antimicrobial activity against Salmonella enterica serovar Typhimurium S21 tolC::Kan; outline: as §2
Salmonella typhimurium [27] = test: Antimicrobial activity against Salmonella enterica serovar Typhimurium CHS18 tolC::Kan with GyrA S38F mutation; outline: as §1
Salmonella typhimurium [28] = test: Antimicrobial activity against Salmonella enterica serovar Typhimurium S21-4 with GyrA S83F, ParC S80I mutation; outline: as §1
Salmonella typhimurium [29] = test: Antimicrobial activity against Salmonella enterica serovar Typhimurium CHS38 acrAB::Kan with GyrA D87G mutation; outline: as §1
Salmonella typhimurium [30] = test: Antimicrobial activity against Salmonella enterica serovar Typhimurium S21-3 gyrA+ with ParC S80I mutation; outline: as §1
Salmonella typhimurium [31] = test: Antimicrobial activity against Salmonella enterica serovar Typhimurium CS3 tolC::Kan with GyrA S83F, D87N, parC S80I mutation; outline: as §1
Salmonella typhimurium [32] = test: Antimicrobial activity against Salmonella enterica serovar Typhimurium CS1 acrAB::Kan with GyrA S83F, D87N, ParC S80I mutation; outline: as §1
Salmonella typhimurium [33] = test: Antimicrobial activity against Salmonella enterica serovar Typhimurium CS9 acrAB::Kan with GyrA S83F, D87N, ParC S80I mutation; outline: as §1
Salmonella typhimurium [34] = test: Antimicrobial activity against Salmonella enterica serovar Typhimurium CS1 with GyrA S83F, D87N, ParC S80I mutation; outline: as §1
Salmonella typhimurium [35] = test: Antimicrobial activity against Salmonella enterica serovar Typhimurium CS9 with GyrA S83F, D87N, ParC S80I mutation; outline: as §1
Salmonella typhimurium [36] = test: Antimicrobial activity against Salmonella enterica serovar Typhimurium S21-1 gyrA+; outline: as §1
Salmonella typhimurium [37] = test: Antimicrobial activity against Salmonella enterica serovar Typhimurium S21-3 acrAB::Kan with GyrA S83F, ParC S80I mutation; outline: as §1
Salmonella typhimurium [38] = test: Antimicrobial activity against Salmonella enterica serovar Typhimurium S21-2 acrAB::Kan with GyrA S83F, ParC S80I mutation; outline: as §1
Salmonella typhimurium [39] = test: Antimicrobial activity against Salmonella enterica serovar Typhimurium S21-3 tolC::Kan with GyrA S83F, ParC S80I mutation; outline: as §1
Salmonella typhimurium [40] = test: Antimicrobial activity against Salmonella enterica serovar Typhimurium S21-4 tolC::Kan with GyrA S83F, ParC S80I mutation; outline: as §1
Salmonella typhimurium [41] = test: Antimicrobial activity against Salmonella enterica serovar Typhimurium S21-4 acrAB::Kan with GyrA S83F, ParC S80I mutation; outline: as §1
Salmonella typhimurium [42] = test: Antimicrobial activity against Salmonella enterica serovar Typhimurium S21-2 tolC::Kan with GyrA S83F, ParC S80I mutation; outline: as §1

## CO/N=C(\C(=O)N[C@@H]1C(=O)N2C(C(=O)O)=C(CSC(=O)c3ccco3)CS[C@H]12)c1csc(N)n1 [CEFTIOFUR]
Salmonella typhimurium [1]
  MIC: 4 µg/mL (≈ 7.64 µM)
Salmonella typhimurium [2]
  MIC: 4 µg/mL (≈ 7.64 µM)
Salmonella typhimurium [3]
  MIC: < 0.12 µg/mL
Salmonella typhimurium [4]
  MIC: 1 µg/mL (≈ 1.91 µM)
Salmonella typhimurium [5]
  MIC: 1 µg/mL (≈ 1.91 µM)
Salmonella typhimurium [6]
  MIC: 4 µg/mL (≈ 7.64 µM)
Salmonella typhimurium [7]
  MIC: 1 µg/mL (≈ 1.91 µM)
Salmonella typhimurium [8]
  MIC: 1 µg/mL (≈ 1.91 µM)
Salmonella typhimurium [9]
  MIC: 0.5 µg/mL (≈ 0.955 µM)
Salmonella typhimurium [10]
  MIC: 0.5 µg/mL (≈ 0.955 µM)
Salmonella typhimurium [11]
  MIC: 0.5 µg/mL (≈ 0.955 µM)
Salmonella typhimurium [12]
  MIC: 0.12 µg/mL (≈ 0.229 µM)
Salmonella typhimurium [13]
  MIC: 1 µg/mL (≈ 1.91 µM)
Salmonella typhimurium [14]
  MIC: 0.5 µg/mL (≈ 0.955 µM)
Salmonella typhimurium [15]
  MIC: < 0.12 µg/mL
Salmonella typhimurium [16]
  MIC: 1 µg/mL (≈ 1.91 µM)
Salmonella typhimurium [17]
  MIC: 0.5 µg/mL (≈ 0.955 µM)
Salmonella typhimurium [18]
  MIC: 1 µg/mL (≈ 1.91 µM)
Salmonella typhimurium [19]
  MIC: 4 µg/mL (≈ 7.64 µM)
Salmonella typhimurium [20]
  MIC: 0.5 µg/mL (≈ 0.955 µM)
Salmonella typhimurium [21]
  MIC: 0.5 µg/mL (≈ 0.955 µM)
Salmonella typhimurium [22]
  MIC: < 0.12 µg/mL
Salmonella typhimurium [23]
  MIC: 0.5 µg/mL (≈ 0.955 µM)
Salmonella typhimurium [24]
  MIC: 0.12 µg/mL (≈ 0.229 µM)
Salmonella typhimurium [25]
  MIC: 1 µg/mL (≈ 1.91 µM)
Salmonella typhimurium [26]
  MIC: < 0.12 µg/mL
Salmonella typhimurium [27]
  MIC: 0.12 µg/mL (≈ 0.229 µM)
Salmonella typhimurium [28]
  MIC: 4 µg/mL (≈ 7.64 µM)
Salmonella typhimurium [29]
  MIC: 0.12 µg/mL (≈ 0.229 µM)
Salmonella typhimurium [30]
  MIC: 4 µg/mL (≈ 7.64 µM)
Salmonella typhimurium [31]
  MIC: 0.5 µg/mL (≈ 0.955 µM)
Salmonella typhimurium [32]
  MIC: 0.5 µg/mL (≈ 0.955 µM)
Salmonella typhimurium [33]
  MIC: 0.5 µg/mL (≈ 0.955 µM)
Salmonella typhimurium [34]
  MIC: 1 µg/mL (≈ 1.91 µM)
Salmonella typhimurium [35]
  MIC: 1 µg/mL (≈ 1.91 µM)
Salmonella typhimurium [36]
  MIC: 0.5 µg/mL (≈ 0.955 µM)

## CC(=O)OCC1=C(C(=O)O)N2C(=O)[C@@H](NC(=O)Cc3cccs3)[C@H]2SC1 [CEPHALOTHIN]
Salmonella typhimurium [37]
  MIC: 8 µg/mL (≈ 20.2 µM)
Salmonella typhimurium [1]
  MIC: > 32 µg/mL
Salmonella typhimurium [2]
  MIC: > 32 µg/mL
Salmonella typhimurium [3]
  MIC: < 2 µg/mL
Salmonella typhimurium [38]
  MIC: 8 µg/mL (≈ 20.2 µM)
Salmonella typhimurium [4]
  MIC: 4 µg/mL (≈ 10.1 µM)
Salmonella typhimurium [5]
  MIC: 4 µg/mL (≈ 10.1 µM)
Salmonella typhimurium [39]
  MIC: 8 µg/mL (≈ 20.2 µM)
Salmonella typhimurium [6]
  MIC: > 32 µg/mL
Salmonella typhimurium [7]
  MIC: < 2 µg/mL
Salmonella typhimurium [8]
  MIC: 4 µg/mL (≈ 10.1 µM)
Salmonella typhimurium [9]
  MIC: < 2 µg/mL
Salmonella typhimurium [10]
  MIC: 8 µg/mL (≈ 20.2 µM)
Salmonella typhimurium [11]
  MIC: 8 µg/mL (≈ 20.2 µM)
Salmonella typhimurium [12]
  MIC: 2 µg/mL (≈ 5.04 µM)
Salmonella typhimurium [13]
  MIC: 8 µg/mL (≈ 20.2 µM)
Salmonella typhimurium [14]
  MIC: 8 µg/mL (≈ 20.2 µM)
Salmonella typhimurium [15]
  MIC: < 2 µg/mL
Salmonella typhimurium [40]
  MIC: 8 µg/mL (≈ 20.2 µM)
Salmonella typhimurium [16]
  MIC: 16 µg/mL (≈ 40.4 µM)
Salmonella typhimurium [17]
  MIC: 16 µg/mL (≈ 40.4 µM)
Salmonella typhimurium [18]
  MIC: 8 µg/mL (≈ 20.2 µM)
Salmonella typhimurium [19]
  MIC: > 32 µg/mL
Salmonella typhimurium [20]
  MIC: 8 µg/mL (≈ 20.2 µM)
Salmonella typhimurium [21]
  MIC: < 2 µg/mL
Salmonella typhimurium [22]
  MIC: < 2 µg/mL
Salmonella typhimurium [23]
  MIC: 8 µg/mL (≈ 20.2 µM)
Salmonella typhimurium [24]
  MIC: 8 µg/mL (≈ 20.2 µM)
Salmonella typhimurium [25]
  MIC: 8 µg/mL (≈ 20.2 µM)
Salmonella typhimurium [41]
  MIC: 8 µg/mL (≈ 20.2 µM)
Salmonella typhimurium [26]
  MIC: < 2 µg/mL
Salmonella typhimurium [27]
  MIC: 2 µg/mL (≈ 5.04 µM)
Salmonella typhimurium [28]
  MIC: > 32 µg/mL
Salmonella typhimurium [29]
  MIC: 8 µg/mL (≈ 20.2 µM)
Salmonella typhimurium [30]
  MIC: > 32 µg/mL
Salmonella typhimurium [31]
  MIC: 8 µg/mL (≈ 20.2 µM)
Salmonella typhimurium [32]
  MIC: 8 µg/mL (≈ 20.2 µM)
Salmonella typhimurium [33]
  MIC: 8 µg/mL (≈ 20.2 µM)
Salmonella typhimurium [34]
  MIC: 16 µg/mL (≈ 40.4 µM)
Salmonella typhimurium [35]
  MIC: 16 µg/mL (≈ 40.4 µM)
Salmonella typhimurium [36]
  MIC: 8 µg/mL (≈ 20.2 µM)
Salmonella typhimurium [42]
  MIC: 8 µg/mL (≈ 20.2 µM)

— ChEMBL document CHEMBL1142136, “Contribution of target gene mutations and efflux to decreased susceptibility of Salmonella enterica serovar typhimurium to fluoroquinolones and other antimicrobials” (2007)
